Where “and” joins values, the source holds several entries; their conditions need not be identical. Equal entries are not always repeated. Calls of active or inactive are those of the source.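 The calls were made as follows: active = fitted curve reaching 40% activation at or below the top valid tested dose; inactive = the rest, or activity counter to the expected direction.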
Tested on: not listed separately
Assay: HIF pathway activators in reporter cells, dose response, cell-based, U2OS HRE-luciferase, luminescence, dry powder, set 3 (AID 493180)
Conditions: U2OS HRE-luciferase reporter, luminescence, HIF pathway activation; at 38 µM (top of the series)
Summary of the method: (§1)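 System: U2OS 3xHRE-luciferase reporter cells / Quantity: 6,000 U2OS reporter cells per well / Doses: 8-point series in 3-fold steps, 7.5 mM top stock / Measured by: luciferase luminescence measured with Steady-Glo reagent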
For `Oc1ccc(CNC2CCc3ccccc32)c2cccnc12` (stereo not drawn), the activation was 11.5% (inactive).
In the case of `Oc1ccc(CN2CCC(Cc3ccccc3)CC2)c2cccnc12`, the activation is reported as 22.2% (inactive).
In the case of `O=C(NCC1CCCCC1)c1cc(-c2ccccc2)on1`, the activation is reported as 3.45% (inactive).
For `CN1CCN(C(=O)c2cc(-c3ccccc3)on2)CC1`, the activation was -0.645% (inactive).
For `Cn1c(NC(=O)c2cc(-c3ccccc3)on2)nc2ccccc21`, the activation was 0.384% (inactive).
For `Cc1cccc(CNC(=O)c2cc(-c3ccccc3)on2)c1`, the activation was -1.13% (inactive).
For `CC(C)(C)CCNC(=O)c1cc(-c2ccccc2)on1`, the activation was 19.3% (inactive).
In the case of `Cc1ccccc1CNC(=O)c1cc(-c2ccccc2)on1`, the activation is reported as 1.28% (inactive).
For `O=C(Nc1nnc(-c2ccccc2)s1)c1cc(-c2ccccc2)on1`, the activation was 0.329% (inactive).
With `Cn1c(-c2ccccc2)cnc1NC(=O)c1cc(-c2ccccc2)on1` the activation was 0.636% (inactive).
In the case of `O=C(c1cc(-c2ccccc2)on1)N1CCC(N2CCCC2)CC1`, the activation is reported as 0.044% (inactive).
In the case of `O=C(NC1Cc2ccccc2C1)c1cc(-c2ccccc2)on1`, the activation is reported as 2.88% (inactive).
In the case of `N#CC1(c2ccccc2)CCN(Cc2ccc(O)c3ncccc23)CC1`, the activation is reported as 6.8% (inactive).
In the case of `O=C(NC1CCc2ccccc2C1)c1cc(-c2ccccc2)on1` (stereo not drawn), the activation is reported as -0.627% (inactive).
With `Cc1cccc(NC(=O)c2cc(-c3ccccc3)on2)n1` the activation was 1.4% (inactive).
In the case of `O=C(Nc1cnc2ccccc2c1)c1cc(-c2ccccc2)on1`, the activation is reported as 0.049% (inactive).
In the case of `CN(C)CCNC(=O)c1cc(-c2ccccc2)on1`, the activation is reported as 1.68% (inactive).
With `Oc1ccc(CN2CCc3ccccc3C2)c2cccnc12` the activation was 1.34% (inactive).
For `O=C(Nc1ncc(-c2ccccc2)o1)c1cc(-c2ccccc2)on1`, the activation was -0.837% (inactive).
For `Cc1ccc(CNC(=O)c2cc(-c3ccccc3)on2)cc1`, the activation was -0.867% (inactive).
With `CC1CN(Cc2ccc(O)c3ncccc23)CC(C)O1` (stereo not drawn) the activation was 2.27% (inactive).
In the case of `O=C(Nc1ncc2ccccc2n1)c1cc(-c2ccccc2)on1`, the activation is reported as 2.48% (inactive).
With `Cc1ccc(NC(=O)c2cc(-c3ccccc3)on2)cn1` the activation was 1.37% (inactive).
In the case of `O=C(NCc1ccccc1)c1cc(-c2ccccc2)on1`, the activation is reported as 0.892% (inactive).
In the case of `O=C(c1cc(-c2ccccc2)on1)N1CCN(c2ccncc2)CC1`, the activation is reported as -1.02% (inactive).

Tested on: U2OS HRE-luciferase reporter, luminescence, HIF pathway activation
Assay: as above
Conditions: not given
Summary of the method: as §1
For `c1ccc(-c2cnc(Nc3nc(-c4ccccn4)nnc3-c3ccccc3)s2)cc1`, the AC40 was > 4.6 µM (inactive).
With `O=C(c1cc(-c2ccccc2)on1)N1CCC(N2CCOCC2)CC1` the AC40 was > 4.6 µM (inactive).
`O=C(NCC1CC1)c1cc(-c2ccccc2)on1` showed an AC40 of 31 µM.
For `Cc1cccc(Nc2nc(-c3ccccn3)nnc2-c2ccccc2)n1`, the AC40 was 14.2 µM.
`c1ccc(-c2nnc(-c3ccccn3)nc2N2CCC(C3CCCCC3)C2)cc1` (stereo not drawn) showed an AC40 of 1.5 µM.
`O=C(NCCN1CCCCC1)c1cc(-c2ccccc2)on1` gave an AC40 of 2.5 µM.
With `O=C(NCCCn1ccnc1)c1cc(-c2ccccc2)on1` the AC40 was 28.9 µM.
For `c1ccc(-c2nnc(-c3ccccn3)nc2NCc2ccccn2)cc1`, the AC40 was 22 µM.
For `CC(C)(C)CCNc1nc(-c2ccccn2)nnc1-c1ccccc1`, the AC40 was 3.2 µM and 1.8 µM.
`c1ccc(-c2nnc(-c3ccccn3)nc2N2CCC(N3CCOCC3)CC2)cc1` showed an AC40 of 7.47 µM.
Compound `C=CCNc1nc(-c2ccccn2)nnc1-c1ccccc1` has an AC40 of 7.74 µM.
With `O=C(NCCCN1CCOCC1)c1cc(-c2ccccc2)on1` the AC40 was > 38 µM (inactive).
Work on `Cc1ccc(CNc2nc(-c3ccccn3)nnc2-c2ccccc2)cc1C` yielded an AC40 of 2.12 µM.
`C[C@@H](Nc1nc(-c2ccccn2)nnc1-c1ccccc1)C1CCCCC1` showed an AC40 of 5.21 µM.
In the case of `O=C(NCCN1CCOCC1)c1cc(-c2ccccc2)on1`, the AC40 is reported as > 38 µM (inactive).
For `c1ccc(-c2nnc(-c3ccccn3)nc2N2CCC(c3ccccc3)C2)cc1` (stereo not drawn), the AC40 was 2.54 µM.
Compound `c1ccc(CCNc2nc(-c3ccccn3)nnc2-c2ccccc2)cc1` has an AC40 of 2.69 µM.
With `c1ccc(-c2nnc(Nc3nc(-c4ccccn4)nnc3-c3ccccc3)s2)cc1` the AC40 was 25.3 µM.
`c1ccc(-c2ccc(CNc3nc(-c4ccccn4)nnc3-c3ccccc3)cc2)cc1` showed an AC40 of 1.09 µM.
`c1ccc(-c2nnc(-c3ccccn3)nc2NCCN2CCOCC2)cc1` showed an AC40 of 15.3 µM.
For `CCCCNC(=O)c1cc(-c2ccccc2)on1`, the AC40 was > 38 µM (inactive).
For `Cc1ccc(Nc2nc(-c3ccccn3)nnc2-c2ccccc2)cn1`, the AC40 was 13.6 µM.
Work on `c1ccc(-c2nnc(-c3ccccn3)nc2Nc2nc3ccccc3s2)cc1` yielded an AC40 of 5.89 µM.
For `CC(C)(C)c1ccc(CNc2nc(-c3ccccn3)nnc2-c2ccccc2)cc1`, the AC40 was 2.15 µM.
`c1ccc(-c2cccc(CNc3nc(-c4ccccn4)nnc3-c3ccccc3)c2)cc1` gave an AC40 of 1 µM.
For `COc1ccccc1N1CCN(Cc2ccc(O)c3ncccc23)CC1`, the AC40 was > 38 µM (inactive).
`OCCCNc1nc(-c2ccccn2)nnc1-c1ccccc1` gave an AC40 of 22.2 µM.
In the case of `c1ccc(CNc2nc(-c3ccccn3)nnc2-c2ccccc2)cc1`, the AC40 is reported as 5.63 µM.
`COc1cccc(CNc2nc(-c3ccccn3)nnc2-c2ccccc2)c1` showed an AC40 of 2.83 µM.
For `c1ccc(-c2nnc(-c3ccccn3)nc2NCCCN2CCOCC2)cc1`, the AC40 was 7.33 µM.
Work on `Clc1cccc(CNc2nc(-c3ccccn3)nnc2-c2ccccc2)c1` yielded an AC40 of 2.21 µM.
`Cn1c(-c2ccccc2)cnc1Nc1nc(-c2ccccn2)nnc1-c1ccccc1` gave an AC40 of 5.83 µM.
In the case of `Cc1ccc(CNc2nc(-c3ccccn3)nnc2-c2ccccc2)cc1`, the AC40 is reported as 3.58 µM.
With `Oc1ccc(CNC2Cc3ccccc3C2)c2cccnc12` the AC40 was > 38 µM (inactive).
`O=C(NCCCCO)c1cc(-c2ccccc2)on1` showed an AC40 of 12 µM.
Compound `COc1ccc(CNc2nc(-c3ccccn3)nnc2-c2ccccc2)cc1` has an AC40 of 3.7 µM.
Compound `C[C@@H](Nc1nc(-c2ccccn2)nnc1-c1ccccc1)c1ccccc1` has an AC40 of 5.22 µM.
`c1ccc(-c2nnc(-c3ccccn3)nc2Nc2cnc3ccccc3n2)cc1` gave an AC40 of 7.45 µM.
Work on `c1ccc(-c2nnc(-c3ccccn3)nc2NCc2cccnc2)cc1` yielded an AC40 of 16.3 µM.
In the case of `CN1CCN(c2nc(-c3ccccn3)nnc2-c2ccccc2)CC1`, the AC40 is reported as 21.7 µM.
For `C[C@H](Nc1nc(-c2ccccn2)nnc1-c1ccccc1)C1CCCCC1`, the AC40 was 2.59 µM.
For `c1ccc(-c2csc(Nc3nc(-c4ccccn4)nnc3-c3ccccc3)n2)cc1`, the AC40 was 1.39 µM.
In the case of `O=C(c1cc(-c2ccccc2)on1)N1CCC(CO)CC1`, the AC40 is reported as > 4.6 µM (inactive).
With `Oc1ccc(CN2CCc3ccccc3C2)c2cccnc12` the AC40 was 14.1 µM.
Work on `c1ccc(-c2nnc(-c3ccccn3)nc2NCC2CC2)cc1` yielded an AC40 of 7.63 µM.
For `O=C(c1cc(-c2ccccc2)on1)N1CCc2cccnc21`, the AC40 was > 4.6 µM (inactive).
Work on `Cc1cccc(CNc2nc(-c3ccccn3)nnc2-c2ccccc2)c1` yielded an AC40 of 4.5 µM.
Work on `c1ccc(-c2nnc(-c3ccccn3)nc2NCCc2ccccn2)cc1` yielded an AC40 of 12.5 µM.
With `CC(Nc1nc(-c2ccccn2)nnc1-c1ccccc1)c1ccccc1` (stereo not drawn) the AC40 was 1.94 µM.
With `O=C(Nc1nc2ccccc2s1)c1cc(-c2ccccc2)on1` the AC40 was > 1.5 µM (inactive).
`c1ccc(-c2nnc(-c3ccccn3)nc2NCC2CCOCC2)cc1` showed an AC40 of 22.8 µM.
For `O=C(NCCCO)c1cc(-c2ccccc2)on1`, the AC40 was > 38 µM (inactive).
In the case of `Oc1ccc(CN2CCC3CCCCC3C2)c2cccnc12` (stereo not drawn), the AC40 is reported as 34.8 µM.
`c1ccc(-c2nnc(-c3ccccn3)nc2NCC2CCCCC2)cc1` gave an AC40 of 3.5 µM.
In the case of `O=C(Nc1nc(-c2ccccc2)cs1)c1cc(-c2ccccc2)on1`, the AC40 is reported as > 4.6 µM (inactive).
With `OCC1CCN(Cc2ccc(O)c3ncccc23)CC1` the AC40 was > 4.6 µM (inactive).
`Cc1ccccc1CNc1nc(-c2ccccn2)nnc1-c1ccccc1` showed an AC40 of 5.58 µM.
With `O=C(Nc1cn2ccccc2n1)c1cc(-c2ccccc2)on1` the AC40 was > 4.6 µM (inactive).
For `CC(C)(C)OC(=O)N1CCN(Cc2ccc(O)c3ncccc23)CC1`, the AC40 was > 4.6 µM (inactive).
In the case of `CN(C)c1nc(-c2ccccn2)nnc1-c1ccccc1`, the AC40 is reported as 12.9 µM.
In the case of `O=C(Nc1ccc2ccccc2n1)c1cc(-c2ccccc2)on1`, the AC40 is reported as > 4.6 µM (inactive).
`OCC1CCN(c2nc(-c3ccccn3)nnc2-c2ccccc2)CC1` gave an AC40 of 21.1 µM.
Compound `c1ccc(-c2nnc(-c3ccccn3)nc2N2CCN(c3ccncc3)CC2)cc1` has an AC40 of 4.63 µM.

Source: PubChem BioAssay AID493180 (Broad Institute, 2011)
